# Data: ChEMBL document CHEMBL1275556, “High prevalence of plasmid-mediated quinolone resistance genes qnr and aac(6')-Ib-cr in clinical isolates of Enterobacteriaceae from nine teaching hospitals in China” (2008)
# Assays:
# Citrobacter freundii [1] = assay: Antimicrobial activity against aac(6')-Ib-cr-positive Citrobacter freundii JN1T by agar dilution method; type: functional
# Outline: (§1)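 MICs were determined by the CLSI agar dilution method (M7-A7) and interpreted against CLSI M100-S17 breakpoints.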
# Citrobacter freundii [2] = assay: Antimicrobial activity against aac(6')-Ib-cr-positive Citrobacter freundii JS33 harboring GyrA T83I mutant, wild-type ParC, GyrB, qnrA and qnrB genes by agar dilution method; type: functional; outline: as §1
# Enterobacter cloacae [3] = assay: Antimicrobial activity against aac(6')-Ib-cr-negative Enterobacter cloacae FJ67 harboring […] and qnrS genes by agar dilution method; type: functional
# Citrobacter freundii [4] = assay: Antimicrobial activity against aac(6')-Ib-cr-positive Citrobacter freundii TJ15 harboring GyrA T83I, ParC S80I mutant, wild-type GyrB, qnrB genes by agar dilution method; type: functional; outline: as §1
# Enterobacter cloacae [5] = assay: Antimicrobial activity against aac(6')-Ib-cr-positive Enterobacter cloacae FJ63T harboring qnrS gene by agar dilution method; type: functional
# Klebsiella pneumoniae [6] = assay: Antimicrobial activity against aac(6')-Ib-cr-positive Klebsiella pneumoniae SY26T harboring wild-type GyrA, ParC, GyrB and qnrB genes by agar dilution method; type: functional
# Outline: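 Transconjugants were made by conjugating a qnr/aac(6')-Ib-cr donor with azide-resistant E. coli J53. MICs were read by CLSI agar dilution (M7-A7) and interpreted per M100-S17.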
# Klebsiella pneumoniae [7] = assay: Antimicrobial activity against aac(6')-Ib-cr-positive Klebsiella pneumoniae WH99 harboring wild-type GyrA, ParC, GyrB and qnrB genes by agar dilution method; type: functional
# Outline: (§2)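 MICs were determined on clinical isolates by CLSI agar dilution (M7-A7) and interpreted against CLSI M100-S17 breakpoints.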
# Klebsiella pneumoniae [8] = assay: Antimicrobial activity against aac(6')-Ib-cr-positive Klebsiella pneumoniae GZ40 harboring GyrA S83I, ParC S80I mutant, wild-type GyrB and qnrB genes by agar dilution method; type: functional; outline: as §1
# Citrobacter freundii [9] = assay: Antimicrobial activity against aac(6')-Ib-cr-positive Citrobacter freundii PU55T harboring wild-type GyrA, ParC, GyrB and qnrA genes by agar dilution method
# Enterobacter cloacae [10] = assay: Antimicrobial activity against aac(6')-Ib-cr-negative Enterobacter cloacae SH39 harboring GyrA S83I, ParC S80I mutant, wild-type GyrB and qnrA genes by agar dilution method; type: functional
# Citrobacter freundii [11] = assay: Antimicrobial activity against aac(6')-Ib-cr-positive Citrobacter freundii TJ15T harboring wild-type GyrA, ParC, GyrB genes by agar dilution method; type: functional; outline: as §1
# Escherichia coli [12] = assay: Antimicrobial activity against aac(6')-Ib-cr-negative Escherichia coli PU12 harboring GyrA S83L mutant, wild-type GyrB, ParC and qnrS genes by agar dilution method; type: functional; outline: as §1
# Escherichia coli [13] = assay: Antimicrobial activity against aac(6')-Ib-cr-positive Escherichia coli FJ3 harboring GyrA S83L, ParC S80R mutant, wild-type GyrB and qnrB genes by agar dilution method; type: functional; outline: as §1
# Escherichia coli [14] = assay: Antimicrobial activity against Escherichia coli J53 harboring wild-type GyrA, ParC, GyrB genes by agar dilution method
# Enterobacter cloacae [15] = assay: Antimicrobial activity against aac(6')-Ib-cr-negative Enterobacter cloacae FJ61T harboring qnrS gene by agar dilution method; type: functional
# Citrobacter freundii [16] = assay: Antimicrobial activity against aac(6')-Ib-cr-positive Citrobacter freundii PU55 harboring GyrA T83I, ParC S80I mutant, wild-type GyrB, qnrA genes by agar dilution method; type: functional; outline: as §1
# Enterobacter cloacae [17] = assay: Antimicrobial activity against aac(6')-Ib-cr-negative Enterobacter cloacae WH42 harboring wild-type GyrA, ParC, GyrB and qnrA genes by agar dilution method; type: functional
# Citrobacter freundii [18] = assay: Antimicrobial activity against aac(6')-Ib-cr-negative Citrobacter freundii JN64 harboring GyrA T83I, wild-type ParC, GyrB and qnrA genes by agar dilution method; type: functional; outline: as §1
# Enterobacter cloacae [19] = assay: Antimicrobial activity against aac(6')-Ib-cr-negative Enterobacter cloacae FJ61 harboring GyrA S83I, GyrA D87A, ParC S80I mutant, wild-type GyrB and qnrS genes by agar dilution method; type: functional
# Klebsiella pneumoniae [20] = assay: Antimicrobial activity against aac(6')-Ib-cr-positive Klebsiella pneumoniae SY26 harboring GyrA S83I, ParC S80I mutant, wild-type GyrB and qnrB genes by agar dilution method; type: functional; outline: as §2
# Citrobacter freundii [21] = assay: Antimicrobial activity against aac(6')-Ib-cr-positive Citrobacter freundii JS33T harboring qnrA gene by agar dilution method; type: functional; outline: as §1
# Citrobacter freundii [22] = assay: Antimicrobial activity against aac(6')-Ib-cr-negative Citrobacter freundii JN64T harboring qnrA gene by agar dilution method; type: functional; outline: as §1
# Enterobacter cloacae [23] = assay: Antimicrobial activity against aac(6')-Ib-cr-negative Enterobacter cloacae GZ47 harboring qnrB and qnrS genes by agar dilution method; type: functional
# Klebsiella pneumoniae [24] = assay: Antimicrobial activity against aac(6')-Ib-cr-positive Klebsiella pneumoniae JN132T harboring qnrB gene by agar dilution method; type: functional
# Outline: (§3)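 Transconjugants were made by conjugating a qnr/aac(6')-Ib-cr donor with azide-resistant E. coli J53. Selection used Trypticase soy agar with sodium azide 150 µg/ml and sulfamethoxazole 180 µg/ml. […] MICs were read by CLSI agar dilution (M7-A7) and interpreted per M100-S17.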
# Klebsiella pneumoniae [25] = assay: Antimicrobial activity against aac(6')-Ib-cr-positive Klebsiella pneumoniae JN132 harboring GyrA S83I, ParC S80I mutant, wild-type GyrB and qnrB genes by agar dilution method; type: functional; outline: as §2
# Klebsiella pneumoniae [26] = assay: Antimicrobial activity against aac(6')-Ib-cr-positive Klebsiella pneumoniae GZ40T harboring qnrB gene by agar dilution method
# Klebsiella pneumoniae [27] = assay: Antimicrobial activity against aac(6')-Ib-cr-positive Klebsiella pneumoniae JN41T harboring qnrB gene by agar dilution method; type: functional; outline: as §3
# Klebsiella pneumoniae [28] = assay: Antimicrobial activity against aac(6')-Ib-cr-negative Klebsiella pneumoniae SY22 harboring GyrA S83I, ParC S80I mutant, wild-type GyrB and qnrS genes by agar dilution method; type: functional; outline: as §1
# Enterobacter cloacae [29] = assay: Antimicrobial activity against aac(6')-Ib-cr-negative Enterobacter cloacae WH42T harboring qnrA gene by agar dilution method; type: functional
# Klebsiella pneumoniae [30] = assay: Antimicrobial activity against aac(6')-Ib-cr-negative Klebsiella pneumoniae SY22T harboring qnrS gene by agar dilution method; type: functional; outline: as §1
# Enterobacter cloacae [31] = assay: Antimicrobial activity against aac(6')-Ib-cr-negative Enterobacter cloacae GZ51 harboring qnrA gene by agar dilution method; type: functional
# Enterobacter cloacae [32] = assay: Antimicrobial activity against aac(6')-Ib-cr-positive Enterobacter cloacae FJ63 harboring GyrA S83I, GyrA D87A, ParC S80I mutant, wild-type GyrB and qnrS genes by agar dilution method; type: functional
# Klebsiella pneumoniae [33] = assay: Antimicrobial activity against aac(6')-Ib-cr-positive Klebsiella pneumoniae WH99T harboring qnrB gene by agar dilution method; type: functional; outline: as §3
# Citrobacter freundii [34] = assay: Antimicrobial activity against aac(6')-Ib-cr-positive Citrobacter freundii JN1 harboring GyrA T83I, ParC S80I mutant, wild-type GyrB and qnrA genes by agar dilution method; type: functional; outline: as §1
# Escherichia coli [35] = assay: Antimicrobial activity against aac(6')-Ib-cr-negative Escherichia coli PU12T harboring wild-type GyrA, GyrB, ParC and qnrS genes by agar dilution method; type: functional; outline: as §1
# Enterobacter cloacae [36] = assay: Antimicrobial activity against aac(6')-Ib-cr-negative Enterobacter cloacae GZ47T harboring qnrB gene by agar dilution method; type: functional
# Klebsiella pneumoniae [37] = assay: Antimicrobial activity against aac(6')-Ib-cr-positive Klebsiella pneumoniae JN41 harboring GyrA S83I, ParC S80I mutant, wild-type GyrB and qnrB genes by agar dilution method; type: functional; outline: as §2
# Enterobacter cloacae [38] = assay: Antimicrobial activity against aac(6')-Ib-cr-negative Enterobacter cloacae SH39T harboring qnrA gene by agar dilution method; type: functional
# Enterobacter cloacae [39] = assay: Antimicrobial activity against aac(6')-Ib-cr-negative Enterobacter cloacae GZ51T harboring qnrA gene by agar dilution method; type: functional
# Enterobacter cloacae [40] = assay: Antimicrobial activity against aac(6')-Ib-cr-negative Enterobacter cloacae FJ67T harboring qnrS gene by agar dilution method; type: functional
# Escherichia coli [41] = assay: Antimicrobial activity against aac(6')-Ib-cr-positive Escherichia coli FJ3T harboring wild-type GyrA, ParC, GyrB and qnrB genes by agar dilution method
smiles,measurement,setting,value
C[C@@H](O)[C@H]1C(=O)N2C(C(=O)O)=C(S[C@@H]3CN[C@H](C(=O)N(C)C)C3)[C@H](C)[C@H]12 [MEROPENEM],MIC,Citrobacter freundii [1],0.016 µg/mL
same,MIC,Citrobacter freundii [2],0.125 µg/mL
same,MIC,Enterobacter cloacae [3],0.032 µg/mL
same,MIC,Citrobacter freundii [4],0.032 µg/mL
same,MIC,Enterobacter cloacae [5],0.064 µg/mL
same,MIC,Klebsiella pneumoniae [6],0.016 µg/mL
same,MIC,Klebsiella pneumoniae [7],0.032 µg/mL
same,MIC,Klebsiella pneumoniae [8],0.125 µg/mL
same,MIC,Citrobacter freundii [9],0.016 µg/mL
same,MIC,Enterobacter cloacae [10],0.125 µg/mL
same,MIC,Citrobacter freundii [11],0.016 µg/mL
same,MIC,Escherichia coli [12],0.016 µg/mL
same,MIC,Escherichia coli [13],0.032 µg/mL
same,MIC,Escherichia coli [14],0.016 µg/mL
same,MIC,Enterobacter cloacae [15],0.016 µg/mL
same,MIC,Citrobacter freundii [16],0.25 µg/mL
same,MIC,Enterobacter cloacae [17],0.125 µg/mL
same,MIC,Citrobacter freundii [18],0.25 µg/mL
same,MIC,Enterobacter cloacae [19],0.25 µg/mL
same,MIC,Klebsiella pneumoniae [20],0.125 µg/mL
same,MIC,Citrobacter freundii [21],0.032 µg/mL
same,MIC,Citrobacter freundii [22],0.016 µg/mL
same,MIC,Enterobacter cloacae [23],0.032 µg/mL
same,MIC,Klebsiella pneumoniae [24],0.032 µg/mL
same,MIC,Klebsiella pneumoniae [25],0.032 µg/mL
same,MIC,Klebsiella pneumoniae [26],0.016 µg/mL
same,MIC,Klebsiella pneumoniae [27],0.016 µg/mL
same,MIC,Klebsiella pneumoniae [28],0.016 µg/mL
same,MIC,Enterobacter cloacae [29],0.016 µg/mL
same,MIC,Klebsiella pneumoniae [30],0.016 µg/mL
same,MIC,Enterobacter cloacae [31],0.064 µg/mL
same,MIC,Enterobacter cloacae [32],1 µg/mL
same,MIC,Klebsiella pneumoniae [33],0.016 µg/mL
same,MIC,Citrobacter freundii [34],0.125 µg/mL
same,MIC,Escherichia coli [35],0.016 µg/mL
same,MIC,Enterobacter cloacae [36],0.016 µg/mL
same,MIC,Klebsiella pneumoniae [37],0.032 µg/mL
same,MIC,Enterobacter cloacae [38],0.016 µg/mL
same,MIC,Enterobacter cloacae [39],0.016 µg/mL
same,MIC,Enterobacter cloacae [40],0.032 µg/mL
same,MIC,Escherichia coli [41],0.032 µg/mL
Cc1cc(NS(=O)(=O)c2ccc(N)cc2)no1 [SULFAMETHOXAZOLE],MIC,Citrobacter freundii [1],32 µg/mL
same,MIC,Citrobacter freundii [2],> 256 µg/mL
same,MIC,Enterobacter cloacae [3],> 256 µg/mL
same,MIC,Citrobacter freundii [4],> 256 µg/mL
same,MIC,Enterobacter cloacae [5],> 256 µg/mL
same,MIC,Klebsiella pneumoniae [6],> 256 µg/mL
same,MIC,Klebsiella pneumoniae [7],> 256 µg/mL
same,MIC,Klebsiella pneumoniae [8],> 256 µg/mL
same,MIC,Citrobacter freundii [9],> 256 µg/mL
same,MIC,Enterobacter cloacae [10],> 256 µg/mL
same,MIC,Citrobacter freundii [11],> 256 µg/mL
same,MIC,Escherichia coli [12],> 256 µg/mL
same,MIC,Escherichia coli [13],> 256 µg/mL
same,MIC,Escherichia coli [14],16 µg/mL
same,MIC,Enterobacter cloacae [15],16 µg/mL
same,MIC,Citrobacter freundii [16],> 256 µg/mL
same,MIC,Enterobacter cloacae [17],> 256 µg/mL
same,MIC,Citrobacter freundii [18],> 256 µg/mL
same,MIC,Enterobacter cloacae [19],16 µg/mL
same,MIC,Klebsiella pneumoniae [20],> 256 µg/mL
same,MIC,Citrobacter freundii [21],> 256 µg/mL
same,MIC,Citrobacter freundii [22],> 256 µg/mL
same,MIC,Enterobacter cloacae [23],> 256 µg/mL
same,MIC,Klebsiella pneumoniae [24],> 256 µg/mL
same,MIC,Klebsiella pneumoniae [25],> 256 µg/mL
same,MIC,Klebsiella pneumoniae [26],> 256 µg/mL
same,MIC,Klebsiella pneumoniae [27],> 256 µg/mL
same,MIC,Klebsiella pneumoniae [28],64 µg/mL
same,MIC,Enterobacter cloacae [29],> 256 µg/mL
same,MIC,Klebsiella pneumoniae [30],16 µg/mL
same,MIC,Enterobacter cloacae [31],> 256 µg/mL
same,MIC,Enterobacter cloacae [32],> 256 µg/mL
same,MIC,Klebsiella pneumoniae [33],> 256 µg/mL
same,MIC,Citrobacter freundii [34],256 µg/mL
same,MIC,Escherichia coli [35],> 256 µg/mL
same,MIC,Enterobacter cloacae [36],256 µg/mL
same,MIC,Klebsiella pneumoniae [37],> 256 µg/mL
same,MIC,Enterobacter cloacae [38],256 µg/mL
same,MIC,Enterobacter cloacae [39],> 256 µg/mL
same,MIC,Enterobacter cloacae [40],> 256 µg/mL
same,MIC,Escherichia coli [41],> 256 µg/mL
